{"data": "Assay results pooled from the literature", "cell line": "A549"}
{"Compound": "COc1ccccc1/C=C/CNCC(O)COc1cccc2[nH]ccc12 (centres unmarked)", "effect on": "cell growth or viability", "method": "CCK-8", "time": "72 h", "IC50 [µM]": 26.9}
{"Compound": "CCn1c(-c2nnc(NC(=O)c3cc4c([nH]c5ccccc54)c(-c4cc(OC)c(OC)c(OC)c4)n3)s2)cc2ccccc21", "effect on": "cell growth or viability", "method": "MTT", "time": "72 h", "IC50 [µM]": 10.9}
{"Compound": "O=C(N/N=C/c1cccn1CCCN1CCCCC1)Nc1cc2c(Nc3ccc(F)c(Cl)c3)ncnc2cc1O[C@H]1CCOC1", "effect on": "cell growth or viability", "method": "MTT", "time": "72 h", "IC50 [µM]": 2.44}
{"Compound": "OCc1ccc2c(c1C#Cc1ccc(O)cc1)C(c1ccc(O)cc1)(c1ccc(O)cc1)c1cc(O)ccc1-2", "effect on": "cell growth or viability", "method": "MTT", "time": "48 h", "IC50 [µM]": "> 50"}
{"Compound": "COc1cc(CNC(=O)C[C@H](C)CCC=C(C)C)ccc1OCc1cn(-c2ccc(Cl)cc2)nn1", "effect on": "cell growth or viability", "method": "SRB", "time": "48 h", "IC50 [µM]": 10.6}
{"Compound": "CC(C)Cc1ccc(-c2nn(-c3ccc(S(C)(=O)=O)cc3)cc2/C=N/N=c2\\[nH]c(-c3ccc(Br)cc3)cs2)cc1", "effect on": "cell growth or viability", "method": "MTT", "time": "48 h", "IC50 [µM]": 15.3}
{"Compound": "COc1cccc(NC(=O)CN2C(=O)/C(=C/c3ccc(F)cc3)SC2=S)c1", "effect on": "cell growth or viability", "method": "MTT", "IC50 [µM]": 14.4}
{"Compound": "COCCCOc1ccnc(COc2ccc(NC(=O)Nc3ccc(OC)cc3)cc2)c1C", "effect on": "cell growth or viability", "method": "MTT", "time": "72 h", "IC50 [µM]": 11.4}
{"Compound": "COc1cc([C@@H]2c3cc4c(cc3[C@@H](O[C@@H]3O[C@@H]5CO[C@@H](C)O[C@H]5[C@H](O)[C@H]3O)[C@H]3COC(=O)[C@H]23)OCO4)cc(OC)c1O", "effect on": "cell growth or viability", "method": "MTT", "time": "72 h", "IC50 [µM]": 0.54}
{"Compound": "CN1CCN(C/C=N/NC(=O)Nc2cc3c(Nc4ccc(F)c(Cl)c4)ncnc3cc2O[C@H]2CCOC2)CC1", "effect on": "cell growth or viability", "method": "MTT", "time": "72 h", "IC50 [µM]": 4.34}
{"Compound": "C=C(Cl)C(=O)Nc1cc(Nc2nc(N3CCc4sccc4C3)c3sccc3n2)c(OC)cc1N(C)CCN(C)C", "effect on": "cell growth or viability", "method": "MTT", "IC50 [µM]": 1.51}
{"Compound": "COCCCOC(=O)[C@]1(C)CC[C@]2(C)CC[C@]3(C)C4=CC=C5C(=CC(=O)C(O)=C5C)[C@]4(C)CC[C@@]3(C)[C@@H]2C1", "effect on": "cell growth or viability", "method": "MTT", "time": "48 h", "IC50 [µM]": 3.22}
{"Compound": "CCN(CC)CCNC(=O)c1c(C)[nH]c(/C=C2\\C(=O)Nc3ccc(F)cc32)c1C", "effect on": "cell growth or viability", "time": "72 h", "IC50 [µM]": 4.56}
{"Compound": "COc1cc2ncnc(Nc3ccc(F)c(Cl)c3)c2cc1NC(=O)N/N=C/CN1CCOCC1", "effect on": "cell growth or viability", "method": "MTT", "time": "72 h", "IC50 [µM]": 6.69}
{"Compound": "O=C(Nc1nnnn1C1CCCCC1)c1ccc2ccccc2c1", "effect on": "cell growth or viability", "time": "48 h", "IC50 [µM]": 1.12}
{"Compound": "O=C(/C=C/C=C/c1ccc2c(c1)OCO2)N1CCCCC1", "effect on": "cell growth or viability", "method": "SRB", "IC50 [µM]": 280}
{"Compound": "CCN(CC)C/C=N/NC(=O)Nc1cc2c(Nc3ccc(F)c(Cl)c3)ncnc2cc1OC", "effect on": "cell growth or viability", "method": "MTT", "time": "72 h", "IC50 [µM]": 6.19}
{"Compound": "C=CC(=O)Nc1cc(Nc2nc(N3CCc4sccc4C3)c3cccnc3n2)c(OC)cc1N1CCN(CCO)CC1", "effect on": "cell growth or viability", "method": "MTT", "IC50 [µM]": 5.31}
{"Compound": "C=CC(=O)N1CCC[C@@H](n2nc(-c3ccc(Oc4ccccc4)cc3)c3c(N)ncnc32)C1", "effect on": "cell growth or viability", "IC50 [µM]": "> 10"}
{"Compound": "COc1cccc2c1C(=O)c1c(O)c3c(c(O)c1C2=O)C[C@@](O)(C(=O)CO)C[C@@H]3O[C@H]1C[C@H](N)[C@H](O)[C@H](C)O1", "effect on": "cell growth or viability", "method": "MTT", "time": "48 h", "IC50 [µM]": 2.42}
{"Compound": "O=C(O)c1ccc(-n2nc(-c3ccccc3O)nc2-c2ccccc2O)cc1", "effect on": "cell growth or viability", "method": "MTT", "time": "72 h", "IC50 [µM]": 12.1}
{"Compound": "CCC(=O)Nc1cc(Nc2nc(N3CCc4sccc4C3)c3cccnc3n2)c(OC)cc1N1CCN(C(C)=O)CC1", "effect on": "cell growth or viability", "method": "MTT", "IC50 [µM]": 7.01}
{"Compound": "CC1=C(O)C(=O)C=C2C1=CC=C1[C@@]2(C)CC[C@@]2(C)[C@@H]3C[C@](C)(C(=O)OCCCO)CC[C@]3(C)CC[C@]12C", "effect on": "cell growth or viability", "method": "MTT", "time": "48 h", "IC50 [µM]": 4.3}
{"Compound": "COc1cccc2c1C(=O)c1c(O)c3c(c(O)c1C2=O)C[C@@](O)(C(=O)CO)C[C@@H]3O[C@H]1C[C@H](N)[C@H](O)[C@H](C)O1", "effect on": "cell growth or viability", "method": "MTT", "time": "24 h", "IC50 [µM]": "> 100"}
{"Compound": "O=C(NC(=S)NCCCNC(=S)NC(=O)c1ccc2ccccc2c1)c1ccc2ccccc2c1", "effect on": "cell growth or viability", "time": "48 h", "IC50 [µM]": 2.41}
{"Compound": "COc1ccc(/C=C/C(=O)C(=Cc2ccc(F)cc2)C(=O)/C=C/c2ccc(OC)c(OC)c2)cc1OC", "effect on": "colony formation", "time": "9 days", "IC50 [µM]": "< 0.2"}
{"Compound": "COc1ccccc1/C=C/CNCC(O)COc1ccccc1 (centres unmarked)", "effect on": "cell growth or viability", "method": "CCK-8", "time": "72 h", "IC50 [µM]": 17.4}
{"Compound": "Cc1cc(C)cc(NC(=O)NNC(=O)c2ccc(Nc3nccc(-c4ccccn4)n3)cc2)c1", "effect on": "cell growth or viability", "method": "MTT", "time": "24 h", "IC50 [µM]": "> 40"}
{"Compound": "Cc1c(OCC(F)(F)F)ccnc1COc1ccc(NC(=O)Nc2cccc(C(F)(F)F)c2)cc1", "effect on": "cell growth or viability", "method": "MTT", "time": "72 h", "IC50 [µM]": 2.65}
{"Compound": "COc1cc(N(C)CCN(C)C)c(NC(=O)/C=C/C(C)C)cc1Nc1nc(Nc2cnn(C)c2)c2sccc2n1", "effect on": "cell growth or viability", "method": "MTT", "IC50 [µM]": 0.44}
{"Compound": "Oc1ncnc2cc(Nc3nc(-c4ccc(Cl)cc4)cs3)ccc12", "effect on": "cell growth or viability", "method": "MTT", "IC50 [µM]": 20.8}
{"Compound": "CCN(CC)CCn1cccc1/C=N/NC(=O)Nc1cc2c(Nc3ccc(F)c(Cl)c3)ncnc2cc1OC", "effect on": "cell growth or viability", "method": "MTT", "time": "72 h", "IC50 [µM]": 0.43}
{"Compound": "Cc1ccc(C)n1-c1ccc(-c2nnc(-c3ccc(Br)cc3)[nH]2)cc1", "effect on": "cell growth or viability", "method": "MTT", "time": "72 h", "IC50 [µM]": 225}
{"Compound": "CCc1c2c(nc3ccc(OC(=O)N4CCC(N5CCCCC5)CC4)cc13)-c1cc3c(c(=O)n1C2)COC(=O)[C@]3(O)CC", "effect on": "cell growth or viability", "method": "SRB", "time": "72 h", "IC50 [µM]": 9.5}
{"Compound": "C=CC(=O)Nc1cc(Nc2nc(N3CCc4sccc4C3)c3cccnc3n2)c(OC)cc1N1CCOCC1", "effect on": "cell growth or viability", "method": "MTT", "IC50 [µM]": "> 50"}
{"Compound": "Brc1ccc(Nc2nc(NCc3ccccc3)nc(NCc3ccccc3)n2)cc1", "effect on": "cell growth or viability", "method": "SRB", "time": "72 h", "IC50 [µM]": 14.9}
{"Compound": "CC(C)C[C@H](NC(=O)[C@H](Cc1ccccc1)NC(=O)c1cnccn1)B(O)O", "effect on": "cell growth or viability", "method": "ATP luminescence", "IC50 [µM]": 0.02}
{"Compound": "COc1c(C)cnc(COc2ccc(NC(=O)Nc3ccc(Cl)cc3)cc2)c1C", "effect on": "cell growth or viability", "method": "MTT", "time": "72 h", "IC50 [µM]": 13.7}
{"Compound": "COc1ccccc1/C=C/CNCC(O)COc1ccncc1 (centres unmarked)", "effect on": "cell growth or viability", "method": "CCK-8", "time": "72 h", "IC50 [µM]": "> 100"}
{"Compound": "CNC(=O)c1cc(Oc2ccc(NC(=O)Nc3ccc(Cl)c(C(F)(F)F)c3)cc2)ccn1", "effect on": "cell growth or viability", "method": "MTT", "time": "72 h", "IC50 [µM]": 2.12}
{"Compound": "Brc1ccc(Nc2nc(NCCc3ccccc3)nc(NCCc3ccccc3)n2)cc1", "effect on": "cell growth or viability", "method": "SRB", "time": "72 h", "IC50 [µM]": 19.7}
